Read-outs that look alike come from different tables or passages of the source. Marks after values point to notes of the source that are not given here.
How the values were obtained:
[1] = target: NDM-1 (Klebsiella pneumoniae, UniProt C7C422); assay: In vitro inhibition of NDM-1-catalyzed turnover of nitrocefin; type: biochemical
Procedure, shortened: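 Purified NDM-1 enzyme, identity and purity confirmed by ESI-MS. Test compound serially diluted in 50 mM HEPES, pH 7.2, and preincubated with 1 nM NDM-1 for 10 min at rt. Nitrocefin (20 µM) then added; absorbance at 492 nm followed over 30 min at rt. Slopes normalized to each compound's maximum slope, plotted against log concentration; IC50 and confidence intervals from curve fit.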

[2] = system: E. coli MG1655 expressing NDM-1; type: cell-based
[3] = system: E. coli UTI89 expressing NDM-1; type: cell-based
[4] = E. coli MG1655, 100 μM compound

Chain of NDM-1 (C7C422 29-270, looked up, species assumed): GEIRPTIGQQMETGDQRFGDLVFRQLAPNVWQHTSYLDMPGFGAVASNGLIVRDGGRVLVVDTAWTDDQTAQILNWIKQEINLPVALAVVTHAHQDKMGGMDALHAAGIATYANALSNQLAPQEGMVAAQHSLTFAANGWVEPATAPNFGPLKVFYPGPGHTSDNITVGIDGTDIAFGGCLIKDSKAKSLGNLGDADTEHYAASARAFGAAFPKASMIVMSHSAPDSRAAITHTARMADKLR

SMILES: O=C(O)c1cccc2oc(-c3ccc4ccccc4c3O)nc12 [Compound 5, 2-(1-hydroxynaphthalen-2-yl)benzoxazole-4-carboxylic acid]
- IC50 [1]: 0.74 µM
- Decrease of the MIC of meropenem [2, 4]: at least 16 fold
- Decrease of the MIC of meropenem ([3]; E. coli UTI89, 100 μM compound): at least 16 fold

SMILES: O=C(O)c1cccc2oc(-c3cc4ccccc4cc3O)nc12 [Compound 6, 2-(3-hydroxynaphthalen-2-yl)benzoxazole-4-carboxylic acid]
- IC50 [1]: 9.8 µM

SMILES: O=C(O)c1cccc2oc(-c3c(O)ccc4ccccc34)nc12 [Compound 7, 2-(2-hydroxynaphthalen-1-yl)benzoxazole-4-carboxylic acid]
- IC50 [1]: 8.5 µM
- Restoration of meropenem susceptibility [2, 4]: failed to restore meropenem susceptibility
- Meropenem MIC ([2]; E. coli MG1655, meropenem + 100 μM compound): 64 µg/mL
- Restoration of meropenem susceptibility ([3]; E. coli UTI89, 100 μM compound): failed to restore meropenem susceptibility
- Meropenem MIC ([3]; E. coli UTI89, meropenem + 100 μM compound): 64 µg/mL

SMILES: O=C(O)c1cccc2oc(-c3ccc4ccc(OCc5ccccc5)cc4c3O)nc12 [Compound 8, 2-(7-benzyloxy-1-hydroxynaphthalen-2-yl)benzoxazole-4-carboxylic acid]
- IC50 [1]: 2.3 µM
- Decrease of the MIC of meropenem [2, 4]: at least 16 fold
- Decrease of the MIC of meropenem ([3]; E. coli UTI89, 100 μM compound): at least 16 fold

SMILES: O=C(O)c1cccc2oc(-c3ccc4cc(OCc5ccccc5)ccc4c3O)nc12 [Compound 9, 2-(6-benzyloxy-1-hydroxynaphthalen-2-yl)benzoxazole-4-carboxylic acid]
- Reduction of the MIC of meropenem ([2]; E. coli MG1655, 25 μM compound): at least 4 fold
- Decrease of the MIC of meropenem [2, 4]: at least 16 fold
- Antibacterial activity of compound on its own ([2]; E. coli MG1655, 200 μM, no meropenem): did not show any antibacterial activity
- Meropenem MIC ([2]; E. coli MG1655, meropenem + 25 μM compound): 16 µg/mL
- Meropenem MIC ([2]; E. coli MG1655, meropenem + 50 μM compound): 1–4^[a] μg/mL
- Meropenem MIC ([2]; E. coli MG1655, meropenem + 200 μM compound): ≤0.5 µg/mL
- Reduction of the MIC of meropenem ([3]; E. coli UTI89, 25 μM compound): at least 4 fold
- Decrease of the MIC of meropenem ([3]; E. coli UTI89, 100 μM compound): at least 16 fold
- Antibacterial activity of compound on its own ([3]; E. coli UTI89, 200 μM, no meropenem): did not show any antibacterial activity
- Meropenem MIC ([3]; E. coli UTI89, meropenem + 25 μM compound): 4–8^[a] μg/mL
- Meropenem MIC ([3]; E. coli UTI89, meropenem + 50 μM compound): ≤0.5 µg/mL
- Meropenem MIC ([3]; E. coli UTI89, meropenem + 200 μM compound): ≤0.5 µg/mL

SMILES: O=C(O)c1cccc2oc(-c3ccc4c(OCc5ccccc5)cccc4c3O)nc12 [Compound 10, 2-(5-benzyloxy-1-hydroxynaphthalen-2-yl)benzoxazole-4-carboxylic acid]
- IC50 [1]: > 40 µM
- Inhibitory activity against NDM-1 (in words) [1]: lack of inhibitory activity

SMILES: C[C@@H](O)[C@H]1C(=O)N2C(C(=O)O)=C(S[C@@H]3CN[C@H](C(=O)N(C)C)C3)[C@H](C)[C@H]12 [Meropenem, reference compound]
- Meropenem MIC ([2]; E. coli MG1655, meropenem alone): 64 µg/mL
- Meropenem MIC ([3]; E. coli UTI89, meropenem alone): >64 µg/mL
- MIC ([3]; Escherichia coli, read-out: Meropenem MIC, E. coli UTI89, meropenem alone): ≥ 64 µg/mL
